Measured values from article PMC11900868 (Science Advances, 2025).

System: CCl4-induced liver fibrosis mice
Assay: Res treatment of CCl4-induced liver fibrosis, histology and immunohistochemistry
Type: in vivo, male Balb/c mice
Conditions: CCl4 10 weeks then discontinued; 10 mg/kg intraperitoneal twice a week
Procedure, shortened: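 Fibrosis induced in male Balb/c mice by intraperitoneal 20% CCl4 in olive oil twice weekly: 0.1 ml week 1, 0.15 ml week 2, 0.2 ml thereafter. After 10 weeks, CCl4 stopped and resveratrol given intraperitoneally at 10 mg/kg twice weekly for 1 or 3 weeks. Liver sections stained with H&E and Sirius red, plus α-SMA and FAP immunostaining. Percent positive area quantified; mean ± SD, ANOVA.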

## Oc1ccc(/C=C/c2cc(O)cc(O)c2)cc1 [Res, resveratrol]
  fibrotic tissue, HSCs activation and FAP expression after 1 week of treatment: significant reduction in fibrotic tissue, HSCs activation, and FAP expression levels
  fibrotic tissue, HSCs activation and FAP expression after 3 weeks of treatment: all parameters approached normal levels
